ChEMBL document CHEMBL1137710, “Synthesis and in vitro antitumor activity of new quinoxaline derivatives” (2009)

What was measured:
Format in all cases: functional
[1] = system: NCI-H460; assay: Anticancer activity against human NCI-H460 cells assessed as cell growth at 100 uM after 48 hrs by sulforhodamine B assay; conditions: NCI-H460, 48 h, read-out: Activity
[2] = system: MCF7; assay: Anticancer activity against human MCF7 cells assessed as cell growth at 100 uM after 48 hrs by sulforhodamine B assay; conditions: MCF7, 48 h, read-out: Activity
[3] = system: K562; assay: Growth inhibition of human K562 cells after 48 hrs by sulforhodamine B assay; conditions: K562, 48 h
In short: (§1)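 NCI 60-human-tumor-cell-line panel, with compounds tested over a 5-log dose range. Values are taken from dose-response curves as log10 molar concentrations: GI50 is 50% net growth inhibition, TGI is total growth inhibition, and LC50 is 50% net cell death.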

[4] = system: A549; assay: Growth inhibition of human A549 cells after 48 hrs by sulforhodamine B assay; conditions: A549, 48 h; in short: as §1
[5] = system: NCI-H322M; assay: Growth inhibition of human NCI-H322M cells after 48 hrs by sulforhodamine B assay; in short: as §1
[6] = system: NCI-H522; assay: Growth inhibition of human NCI-H522 cells after 48 hrs by sulforhodamine B assay; conditions: NCI-H522, 48 h; in short: as §1
[7] = system: COLO 205; assay: Growth inhibition of human COLO205 cells after 48 hrs by sulforhodamine B assay; conditions: COLO 205, 48 h; in short: as §1
[8] = system: HCT-116; assay: Growth inhibition of human HCT116 cells after 48 hrs by sulforhodamine B assay; conditions: HCT-116, 48 h; in short: as §1
[9] = system: SW-620; assay: Growth inhibition of human SW620 cells after 48 hrs by sulforhodamine B assay; conditions: SW-620, 48 h
In short: (§2)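 Run in the NCI 60-human-tumour-cell-line panel, tested over a 5-log dose range. Dose–response curves gave three values per cell line, each as a log10 molar concentration: GI50 (50% inhibition of net cell growth), TGI (total inhibition of net growth) and LC50 (50% net cell death). The mean graph midpoint is the arithmetic mean over all lines, with insensitive lines entered at the highest concentration tested.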

[10] = system: SF-268; assay: Growth inhibition of human SF268 cells after 48 hrs by sulforhodamine B assay; conditions: SF-268, 48 h; in short: as §1
[11] = system: SF-295; assay: Growth inhibition of human SF295 cells after 48 hrs by sulforhodamine B assay; conditions: SF-295, 48 h; in short: as §1
[12] = system: U-251; assay: Growth inhibition of human U251 cells after 48 hrs by sulforhodamine B assay; conditions: U-251, 48 h; in short: as §2
[13] = system: LOX IMVI; assay: Growth inhibition of human LOXIMVI cells after 48 hrs by sulforhodamine B assay; in short: as §1
[14] = system: M14; assay: Growth inhibition of human M14 cells after 48 hrs by sulforhodamine B assay; conditions: M14, 48 h; in short: as §1
[15] = system: SK-MEL-28; assay: Growth inhibition of human SK-MEL-28 cells after 48 hrs by sulforhodamine B assay; conditions: SK-MEL-28, 48 h; in short: as §1
[16] = system: SK-MEL-5; assay: Growth inhibition of human SK-MEL-5 cells after 48 hrs by sulforhodamine B assay; conditions: SK-MEL-5, 48 h; in short: as §1
[17] = system: IGROV-1; assay: Growth inhibition of human IGROV1 cells after 48 hrs by sulforhodamine B assay; conditions: IGROV-1, 48 h; in short: as §1
[18] = system: OVCAR-4; assay: Growth inhibition of human OVCAR4 cells after 48 hrs by sulforhodamine B assay; conditions: OVCAR-4, 48 h; in short: as §1
[19] = system: OVCAR-5; assay: Growth inhibition of human OVCAR5 cells after 48 hrs by sulforhodamine B assay; conditions: OVCAR-5, 48 h; in short: as §1
[20] = system: OVCAR-8; assay: Growth inhibition of human OVCAR8 cells after 48 hrs by sulforhodamine B assay; conditions: OVCAR-8, 48 h; in short: as §1
[21] = system: 786-0; assay: Growth inhibition of human 786-0 cells after 48 hrs by sulforhodamine B assay; conditions: 786-0, 48 h; in short: as §1
[22] = system: CAKI-1; assay: Growth inhibition of human Caki1 cells after 48 hrs by sulforhodamine B assay; conditions: CAKI-1, 48 h; in short: as §1
[23] = system: RXF 393; assay: Growth inhibition of human RXF393 cells after 48 hrs by sulforhodamine B assay; conditions: RXF 393, 48 h; in short: as §1
[24] = system: TK-10; assay: Growth inhibition of human TK10 cells after 48 hrs by sulforhodamine B assay; conditions: TK-10, 48 h; in short: as §2
[25] = system: PC-3; assay: Growth inhibition of human PC3 cells after 48 hrs by sulforhodamine B assay; conditions: PC-3, 48 h; in short: as §1
[26] = system: DU-145; assay: Growth inhibition of human DU145 cells after 48 hrs by sulforhodamine B assay; conditions: DU-145, 48 h; in short: as §1
[27] = system: NCI/ADR-RES; assay: Growth inhibition of human NCI/ADR-RES cells after 48 hrs by sulforhodamine B assay; in short: as §1
[28] = system: MDA-MB-231; assay: Growth inhibition of human MDA-MB-231 cells after 48 hrs by sulforhodamine B assay; conditions: MDA-MB-231, 48 h; in short: as §1
[29] = Growth inhibition of human Hs 578T cells after 48 hrs by sulforhodamine B assay; in short: as §1
[30] = system: MDA-MB-435; assay: Growth inhibition of human MDA-MB-435 cells after 48 hrs by sulforhodamine B assay; conditions: MDA-MB-435, 48 h; in short: as §1
[31] = read-out: pLC50 (the source's name) (converted)

SMILES: Nc1cc(N)c2nc(-c3ccccc3)c(Oc3ccc(F)cc3)nc2c1
- growth at 100 µM [1]: 0%
- growth at 100 µM [2]: 2%
- GI50 [3]: 11 µM
- LC50 [3]: > 100 µM
- TGI ([3]; read-out: pTGI (converted)): > 100 µM
- GI50 [4]: 24 µM
- LC50 [4]: 89.1 µM
- TGI ([4]; read-out: pTGI (converted)): 46.8 µM
- GI50 [5]: 17 µM
- LC50 [5]: 81.3 µM
- TGI ([5]; read-out: pTGI (converted)): 37.2 µM
- GI50 [6]: 64.6 µM
- LC50 [6]: > 100 µM
- TGI ([6]; read-out: pTGI (converted)): > 100 µM
- GI50 [7]: 20 µM
- LC50 (50% net cell kill) [7]: 66.1 µM
- TGI ([7]; read-out: pTGI (converted)): 36.3 µM
- GI50 [8]: 14.8 µM
- LC50 (concentration causing 50% net cell death) [8]: > 100 µM
- TGI ([8]; read-out: pTGI (converted)): 81.3 µM
- GI50 [9]: 19.5 µM
- CC50 [9, 31]: > 100 µM
- TGI ([9]; read-out: pTGI (converted)): 50.1 µM
- GI50 [10]: 13.8 µM
- LC50 [10]: > 100 µM
- TGI ([10]; read-out: pTGI (converted)): 47.9 µM
- GI50 [11]: 20.4 µM
- LC50 (50% net cell kill) [11]: 72.4 µM
- TGI ([11]; read-out: pTGI (converted)): 38.9 µM
- GI50 [12]: 23.4 µM
- LC50 (50% net cell kill) [12]: > 100 µM
- TGI ([12]; read-out: pTGI (converted)): 79.4 µM
- GI50 [13]: 43.7 µM
- LC50 [13]: > 100 µM
- TGI ([13]; read-out: pTGI (converted)): > 100 µM
- GI50 [14]: 17 µM
- CC50 [14, 31]: > 100 µM
- TGI ([14]; read-out: pTGI (converted)): 44.7 µM
- GI50 [15]: 19.5 µM
- CC50 [15, 31]: > 100 µM
- TGI ([15]; read-out: pTGI (converted)): 46.8 µM
- GI50 [16]: 12.3 µM
- CC50 [16, 31]: 83.2 µM
- TGI ([16]; read-out: pTGI (converted)): 31.6 µM
- GI50 [17]: 28.2 µM
- CC50 [17, 31]: > 100 µM
- TGI ([17]; read-out: pTGI (converted)): > 100 µM
- GI50 [18]: 8.32 µM
- CC50 [18, 31]: > 100 µM
- TGI ([18]; read-out: pTGI (converted)): 35.5 µM
- GI50 [19]: 20.4 µM
- CC50 [19, 31]: > 100 µM
- TGI ([19]; read-out: pTGI (converted)): 47.9 µM
- GI50 [20]: 22.4 µM
- CC50 [20, 31]: 100 µM
- TGI ([20]; read-out: pTGI (converted)): 47.9 µM
- GI50 [21]: 15.5 µM
- CC50 [21, 31]: 75.9 µM
- TGI ([21]; read-out: pTGI (converted)): 34.7 µM
- GI50 [22]: 11.2 µM
- CC50 [22, 31]: 53.7 µM
- TGI ([22]; read-out: pTGI (converted)): 24.5 µM
- GI50 [23]: 19.1 µM
- CC50 [23, 31]: > 100 µM
- TGI ([23]; read-out: pTGI (converted)): > 100 µM
- GI50 [24]: 16.6 µM
- CC50 [24, 31]: 64.6 µM
- TGI ([24]; read-out: pTGI (converted)): 32.4 µM
- GI50 [25]: 8.32 µM
- CC50 [25, 31]: 83.2 µM
- TGI ([25]; read-out: pTGI (converted)): 27.5 µM
- GI50 [26]: 0.46 µM
- CC50 [26, 31]: > 100 µM
- TGI ([26]; read-out: pTGI (converted)): 87.1 µM
- GI50 [27]: 18.2 µM
- CC50 [27, 31]: 70.8 µM
- TGI ([27]; read-out: pTGI (converted)): 36.3 µM
- GI50 [28]: 3.89 µM
- CC50 [28, 31]: > 100 µM
- TGI ([28]; read-out: pTGI (converted)): 28.8 µM
- GI50 [29]: 20 µM
- CC50 [29, 31]: > 100 µM
- TGI ([29]; read-out: pTGI (converted)): 53.7 µM
- GI50 [30]: 15.8 µM
- CC50 [30, 31]: 67.6 µM
- TGI ([30]; read-out: pTGI (converted)): 32.4 µM
